From publication PMC10259527 (International Journal of Nanomedicine, 2023)

How the values were obtained:
[1] = Biodistribution by ex vivo fluorescence imaging of major organs; assay type: in vivo, BALB/c nude mice; conditions: Cy5.5-labeled, single oral 25 mg/kg, mice
How it was run: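 Female BALB/c nude mice, acclimated 1 week and fasted 12 h overnight with water, got one oral dose of 25 mg/kg (by parent mass). Cy5.5-labeled nanoparticles were given in PBS; Cy5.5-labeled free compound as an H2O/DMSO (40:1) suspension. Four mice per group were killed at 2, 4, 6, 8 and 24 h. Heart, liver, lungs, spleen and kidneys were PBS-washed and imaged ex vivo for fluorescence. Liver intensity was quantified (n = 4, mean ± SEM).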

Cytotoxicity assay = assay type: cell-based; conditions: human, HepG2 cells
How it was run: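 HepG2 cells were seeded at 5×10^3/well. Treatment ran 48 h at 37°C, 5% CO2: free compound at 10–50 μM, nanoparticle form at 10–100 μM. Controls got vehicle only (0.1% v/v DMSO or deionized water). Viability was read by CCK-8 and normalized to vehicle controls, mean ± SEM.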

[2] = In vivo toxicity in the hepatic AE mouse model; set-up: species or system C57BL/6J mice; conditions: oral 100 mg/kg once daily for 30 days; for Histopathology of liver parenchyma surrounding the metacestodes: H&E
How it was run: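 Female C57BL/6J mice were infected by portal-vein protoscolex injection. At 3 months, after ultrasound-confirmed metacestode growth, mice (n = 8/group) got oral gavage at 100 mg/kg daily for 30 days, dosed with 0.5% CMC suspensions or CMC alone. Sham-operated uninfected mice got portal saline. Afterwards, retro-orbital blood was drawn under isoflurane. Plasma (2000 g, 15 min, 4°C; stored −20°C) was assayed for ALT/AST on an automatic biochemical analyzer.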

[3] = In vivo pharmacokinetic study; set-up: species or system BALB/c mice; conditions: BALB/c, mouse, plasma
How it was run: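 BALB/c mice (5–6 weeks, 20 ± 2 g; n = 6 per time point, 3 male + 3 female) got one IV dose (5 mg/kg) or oral gavage (100 mg/kg). Free compound was given in 5% DMSO/10% solutol HS-15/85% (20% hydroxypropyl-β-cyclodextrin in saline). Tail-vein blood was taken at 0.08–48 h and plasma separated at 2000 g, 15 min. Concentrations were measured by LC–MS/MS; parameters came from non-compartmental analysis.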

Structure (SMILES)	Decrease of fluorescence intensity in the liver from 8 h to 24 h [1]	CC50 at 48 h (Cytotoxicity assay)	Histopathology of liver parenchyma surrounding the metacestodes [2]	Liver transaminases (mean ALT and AST values) ([2]; compared to shamed individuals)	AUC(0-inf) ([3]; both, iv, 5 mg/kg)	AUC(0-t) ([3]; both, iv, 5 mg/kg)	Cmax ([3]; both, iv, 5 mg/kg)	Tmax ([3]; both, iv, 5 mg/kg)	Vd ([3]; both, iv, 5 mg/kg)	clearance ([3]; both, iv, 5 mg/kg)	half-life ([3]; both, iv, 5 mg/kg)	bioavailability ([3]; both, oral, 100 mg/kg)	AUC(0-inf) ([3]; both, po, 100 mg/kg)	AUC(0-t) ([3]; both, po, 100 mg/kg)	Cmax ([3]; both, po, 100 mg/kg)	Tmax ([3]; both, po, 100 mg/kg)	half-life ([3]; both, po, 100 mg/kg)	half-life ([3]; female, po, 100 mg/kg)	half-life ([3]; male, po, 100 mg/kg)
CCCNCC(O)Cn1c2ccc(Cl)cc2c2cc(Cl)ccc21 (centres unmarked) [Compound H1402, 1-(3,6-dichloro-9H-carbazol-9-yl)-3-(propylamino)propan-2-ol]	49.9%	14.9 µM	inflammatory infiltrate, fibroplastic proliferation, and hepatocellular necrosis	various degrees of increase	7.6 µM·h	7.5 µM·h	2.6 µM	0.083 h	19 L/kg	32 mL/min/kg	7 h	69.8%	128 µM·h	104 µM·h	4.4 µM	6 h	17.5 h	24.6 h	10.4 h
CCCSc1ccc2nc(NC(=O)OC)[nH]c2c1 [albendazole, reference compound]	–	–	inflammatory infiltrate, fibroplastic proliferation, and hepatocellular necrosis	–	–	–	–	–	–	–	–	–	–	–	–	–	–	–	–
